Key:
[1] = Binding affinity to 5'-biotin-labeled GCTAGTC-CAGGCTTTTGCCTGGACTAGC-3' DNA (unknown origin) by surface plasmon resonance assay
Outline: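 Biacore SPR at 25 °C. Biotinylated hairpin DNA is captured on a streptavidin SA chip. Polyamides are diluted from 4 mM DMSO stocks into HBS-EP (10 mM HEPES […], 0.15 M NaCl, 3 mM EDTA, 0.005% P20) with 0.1% DMSO, which is also the running buffer. Samples are injected at 5 μL/min over 6.25 nM–4 μM. Regeneration uses running buffer or 10 mM glycine-HCl, pH 1.5. KD is obtained by model fitting.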

[2] = Binding affinity to 5'-CGTATGGACTCGG-3' DNA (unknown origin) assessed as increase in fluorescence intensity at 200 nM by florescence assay relative to control
Outline: (§1)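 Steady-state fluorescence of 200 nM pyrene conjugates mixed with target oligonucleotide duplex in 5 mM Na phosphate buffer, pH 7.0, 1% v/v DMF. Excitation at 345 nm, emission read at 386 nm. Measured at room temperature without oxygen removal. Intensity is compared with that of the conjugate alone.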

[3] = Binding affinity to 5'-CCGAGTCCATACG-3' DNA (unknown origin) assessed as increase in fluorescence intensity at 200 nM by florescence assay relative to control; outline: as §1

| Kd [1] [nM] | fold change (FC) [2] | fold change (FC) [3] | Structure (SMILES) |
| --- | --- | --- | --- |
| > 10000 | 3 | 3 | CN(C)CCCNC(=O)CCNC(=O)c1cc(NC(=O)c2cc(NC(=O)c3cc(NC(=O)c4nc(NC(=O)CCCNC(=O)c5cc(NC(=O)c6cc(NC(=O)c7nc(NC(=O)c8nc(NC(=O)CCNC(=O)CCNC(=O)CCCc9ccc%10ccc%11cccc%12ccc9c%10c%11%12)cn8C)cn7C)cn6C)cn5C)cn4C)cn3C)cn2C)cn1C |
| 17.3 | 4 | 4 | CC(=O)Nc1cn(C)c(C(=O)Nc2cn(C)c(C(=O)Nc3cc(C(=O)Nc4cc(C(=O)NCC[C@@H](NC(=O)CCNC(=O)CCCc5ccc6ccc7cccc8ccc5c6c78)C(=O)Nc5cn(C)c(C(=O)Nc6cc(C(=O)Nc7cc(C(=O)Nc8cc(C(=O)NCCC(=O)NCCCN(C)C)n(C)c8)n(C)c7)n(C)c6)n5)n(C)c4)n(C)c3)n2)n1 |
| > 10000 | 3 | 3 | CN(C)CCCNC(=O)CCNC(=O)c1cc(NC(=O)c2cc(NC(=O)c3cc(NC(=O)c4nc(NC(=O)CCCNC(=O)c5cc(NC(=O)c6cc(NC(=O)c7nc(NC(=O)c8nc(NC(=O)CCNC(=O)CCCc9ccc%10ccc%11cccc%12ccc9c%10c%11%12)cn8C)cn7C)cn6C)cn5C)cn4C)cn3C)cn2C)cn1C |
| 1740 | 7 | 7 | CC(=O)Nc1cn(C)c(C(=O)Nc2cn(C)c(C(=O)Nc3cc(C(=O)Nc4cc(C(=O)NCC[C@@H](NC(=O)CCCc5ccc6ccc7cccc8ccc5c6c78)C(=O)Nc5cn(C)c(C(=O)Nc6cc(C(=O)Nc7cc(C(=O)Nc8cc(C(=O)NCCC(=O)NCCCN(C)C)n(C)c8)n(C)c7)n(C)c6)n5)n(C)c4)n(C)c3)n2)n1 |
